From ChEMBL document CHEMBL3091462 (J Nat Prod, 2013)
Activity calls are given as the source filed them. The rule behind the calls is not given here.

Legend:
[1] = test system: SW-620; assay: Induction of apoptosis in human SW620 cells expressing p21 siRNA assessed as increase of expression of cleaved caspase-9 and caspase-3 at 10 uM after 24 hrs by immunoblotting; format: functional, cell-based
In short: (§1)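 Cells transfected with 100 nM scrambled or p21 siRNA for 4 h, then grown 24 h in complete medium and treated with 10 μM for 24 h. p21, caspase-9/-3 and cleaved forms analysed by 15% SDS-PAGE immunoblot with densitometry. Means ± SD, three experiments in triplicate.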

[2] = test system: HCT-116; assay: Induction of apoptosis in human HCT116 cells expressing p21 siRNA assessed as increase of expression of cleaved caspase-9 and caspase-3 at 10 uM after 24 hrs by immunoblotting; format: functional, cell-based; in short: as §1
[3] = test system: SW-620; assay: Cytotoxicity against human SW620 cells expressing p21 siRNA at 10 uM after 24 hrs by trypan blue staining; format: functional, cell-based
In short: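 Cells plated at 5 × 10^4 per well and transfected with 100 nM scrambled or p21 siRNA in OPTI-MEM for 4 h. Complete RPMI medium was added and cells grown a further 24 h, then exposed to 10 μM for 24 h. Viability measured by direct count after trypan blue staining. Morphology viewed by phase-contrast at 200×. Means ± SD, three experiments in triplicate.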

[4] = test system: HCT-116; assay: Cytotoxicity against human HCT116 cells expressing p21 siRNA at 10 uM after 24 hrs by trypan blue staining; format: functional, cell-based
In short: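 Cells plated at 5 × 10^4 per well and transfected 4 h with 100 nM p21 or scrambled siRNA in OPTI-MEM, then grown 24 h in complete medium. Exposed to 10 μM for 24 h. Viability by trypan blue exclusion and direct counting. Means ± SD, three experiments in triplicate, compared with the scrambled-siRNA group.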

[5] = test system: HCT-116; assay: Induction of apoptosis in human HCT116 cells assessed as increase of Bax protein expression after 24 hrs by immunoblotting; format: functional, cell-based
In short: (§2)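 HCT-116 or SW-620 cells treated with 0–10 μM for 24 h, lysed, and run on 15% SDS-PAGE immunoblots. Probed for Bcl-2 (1:1000), Bax (1:500), caspase-9/-3 and their cleaved forms (1:1000), and β-actin (1:1000). Bands quantified by densitometry; means ± SD of three experiments in duplicate.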

[6] = test system: HCT-116; assay: Induction of apoptosis in human HCT116 cells assessed as reduction of Bcl-2 protein expression at 0.1 to 10 uM after 24 hrs by immunoblotting; format: functional, cell-based; in short: as §2
[7] = test system: SW-620; assay: Induction of apoptosis in human SW620 cells at 5 uM after 48 hrs using Annexin V-FITC and propidium iodide staining by flow cytometry (reference value: 3.8 +/- 2.1%); format: functional
In short: (§3)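 Subconfluent cells in RPMI 1640 + 10% FBS treated with 0–10 μM for 48 h. Harvested cells incubated 10 min with FITC-annexin V/PI, then analysed by flow cytometry (488/525 nm for annexin V-FITC, 488/675 nm for PI). Reported as % apoptotic cells, means ± SD of three experiments in triplicate.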

[8] = test system: HCT-116; assay: Induction of apoptosis in human HCT116 cells at 5 uM after 48 hrs using Annexin V-FITC and propidium iodide staining by flow cytometry (reference value: 7.6 +/- 3%); format: functional; in short: as §3
[9] = test system: SW-620; assay: Effect on p27 expression in p53 deficient human SW620 cells at 0.5 to 10 uM after 24 hrs by immunoblotting; format: functional, cell-based
[10] = test system: SW-620; assay: Decrease of Cdk2 expression in human SW620 cells after 24 hrs by immunoblotting; format: functional, cell-based
In short: (§4)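 HCT-116 or SW-620 cells exposed to 0–10 μM for 24 h. Cells lysed in Tris/NaCl/EDTA/1% Triton X-100 buffer with protease and phosphatase inhibitors at 4 °C, protein measured by BCA. Lysates run on 10–12.5% SDS-PAGE and immunoblotted, ECL detection. Cdk2, cyclin A and cyclin E antibodies used at 1:500; β-actin as loading control.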

[11] = test system: HCT-116; assay: Decrease of cyclin E expression in human HCT116 cells after 24 hrs by immunoblotting; format: functional, cell-based; in short: as §4
[12] = test system: HCT-116; assay: Decrease of cyclin A expression in human HCT116 cells after 24 hrs by immunoblotting; format: functional, cell-based; in short: as §4
[13] = test system: SW-620; assay: Cell cycle arrest in human SW620 cells assessed as accumulation at S phase at 0.5 uM after 48 hrs using propidium iodide staining by flow cytometry (reference value: 43.1 +/- 1%); format: functional
[14] = test system: SW-620; assay: Cell cycle arrest in human SW620 cells assessed as accumulation at G0/G1 phase at 1 uM after 48 hrs using propidium iodide staining by flow cytometry (reference value: 47.8 +/- 1.2%); format: functional
[15] = test system: SW-620; assay: Cell cycle arrest in human SW620 cells assessed as accumulation at G2/M phase at 1 uM after 48 hrs using propidium iodide staining by flow cytometry (reference value: 9.1 +/- 0.3%); format: functional
[16] = test system: SW-620; assay: Cell cycle arrest in human SW620 cells assessed as accumulation at S phase at 5 uM after 48 hrs using propidium iodide staining by flow cytometry (reference value: 43.1 +/- 1%); format: functional
[17] = test system: SW-620; assay: Cell cycle arrest in human SW620 cells assessed as accumulation at G2/M phase at 5 uM after 48 hrs using propidium iodide staining by flow cytometry (reference value: 9.1 +/- 0.3%); format: functional
[18] = test system: SW-620; assay: Cell cycle arrest in human SW620 cells assessed as accumulation at G2/M phase at 10 uM after 48 hrs using propidium iodide staining by flow cytometry (reference value: 9.1 +/- 0.3%); format: functional
[19] = test system: HCT-116; assay: Cell cycle arrest in human HCT116 cells assessed as accumulation at G2/M phase at 1 uM after 48 hrs using propidium iodide staining by flow cytometry (reference value: 7.1 +/- 0.3%); format: functional
[20] = test system: HCT-116; assay: Cell cycle arrest in human HCT116 cells assessed as accumulation at G2/M phase at 0.5 uM after 48 hrs using propidium iodide staining by flow cytometry (reference value: 7.1 +/- 0.3%); format: functional
[21] = test system: HCT-116; assay: Cell cycle arrest in human HCT116 cells assessed as accumulation at S phase at 0.5 uM after 48 hrs using propidium iodide staining by flow cytometry (reference value: 36.3 +/- 1.7%); format: functional
[22] = test system: HCT-116; assay: Cell cycle arrest in human HCT116 cells assessed as accumulation at S phase at 0.1 uM after 48 hrs using propidium iodide staining by flow cytometry (reference value: 36.3 +/- 1.7%); format: functional
[23] = test system: SW-620; assay: Cytotoxicity against human SW620 cells assessed as cell growth inhibition at 10 uM after 48 hrs; format: functional; settings: SW-620, 48 h, read-out: GI
In short: (§5)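 Cells seeded at 10^5 per well in RPMI 1640/10% FBS at 37 °C. Subconfluent cells exposed to 0, 0.1, 0.5, 1, 2, 5 or 10 μM for 48 h, or to 10 μM for 24, 48 and 72 h; ethanol vehicle, at most 0.01% v/v final. Cells trypsinized and counted by hemocytometer. Viability as % of control, means ± SD, three experiments in triplicate.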

[24] = test system: HCT-116; assay: Cytotoxicity against human HCT116 cells at 0.1 to 10 uM; format: functional, cell-based; settings: TDE = time-dependent effect; in short: as §5
[25] = test system: HCT-116; assay: Cell cycle arrest in human HCT116 cells assessed as accumulation at G0/G1 phase at 0.1 uM after 48 hrs using propidium iodide staining by flow cytometry (reference value: 56.7 +/- 1.9%); format: functional
[26] = test system: SW-620; assay: Cytotoxicity against human SW620 cells assessed as cell viability at 10 uM after 48 to 72 hrs; format: functional, cell-based; in short: as §5

SMILES: CC(C)c1cccc(=O)c(O)c1 [HINOKITIOL]
- Activity [1]: inactive
- Activity [2]: inactive
- Activity [3]: inactive
- Activity [4]: inactive
- Activity [5]: Dose-dependent effect
- Activity [6]: Active
- Activity [7]: 53.1%
- Activity [8]: 15.6%
- Activity [9]: inactive
- Activity [10]: Dose-dependent effect
- Activity [11]: Dose-dependent effect
- Activity [12]: Dose-dependent effect
- Activity [13]: 43.3%
- Activity [14]: 45.6%
- Activity [15]: 6.8%
- Activity [16]: 51.9%
- Activity [17]: 7.2%
- Activity [18]: 1.5%
- Activity [19]: 7.7%
- Activity [20]: 8%
- Activity [21]: 35.4%
- Activity [22]: 34.4%
- inhibition of growth at 10 µM [23]: 63%
- Activity [24]: tde
- Activity [25]: 58.1%
- Activity [26]: Active
